The values that follow come from ChEMBL document CHEMBL2384903, “Highly efficient biocompatible neuroprotectants with dual activity as antioxidants and P2Y receptor agonists” (J Med Chem, 2013).

In series [1] the test system is PC-12. Briefly: Cytotoxicity against rat PC12 cells assessed as cell viability up to 200 uM after 48 hrs by MTT assay. The series is classed as cell-based. The settings on record: pc-12, 48 h. The procedure, abridged:
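PC12 cells were exposed to compounds at various concentrations up to 200 μM for 48 h, and viability was measured by MTT assay.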
A general note: Tetrazolium dyes change colour on reduction, which living cells bring about.

Series [2] deals with P2Y purinoceptor 1 (Homo sapiens, UniProt P47900). Briefly: Agonist activity at human GFP-tagged P2Y1R transfected in human 1321N1 cells assessed as induction of intracellular calcium mobilization by fluorescence assay. The class given is functional, cell-based. In general terms: A change in cytosolic calcium serves as a functional read-out for many receptors and channels.
Sequence of P2Y purinoceptor 1 (Homo sapiens, UniProt P47900) (P47900 whole entry): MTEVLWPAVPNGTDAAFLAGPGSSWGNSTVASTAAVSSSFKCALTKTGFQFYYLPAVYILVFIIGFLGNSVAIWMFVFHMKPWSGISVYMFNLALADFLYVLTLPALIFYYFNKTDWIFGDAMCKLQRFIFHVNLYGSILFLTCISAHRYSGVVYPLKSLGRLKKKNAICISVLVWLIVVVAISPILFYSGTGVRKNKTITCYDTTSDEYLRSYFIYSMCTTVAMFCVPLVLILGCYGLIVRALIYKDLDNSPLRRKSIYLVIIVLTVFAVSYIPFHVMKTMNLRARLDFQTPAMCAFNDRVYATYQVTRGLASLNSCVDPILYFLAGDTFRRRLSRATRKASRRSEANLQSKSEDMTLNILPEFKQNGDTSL
The subject of series [3] is PC-12. Briefly: Antioxidant activity in rat PC12 cells assessed as inhibition of Fe2+-induced ROS production after 1 hr by DCFH-DA staining-based fluorometric analysis. The series is classed as functional, cell-based. The conditions noted are these: Rattus norvegicus, PC-12, 1 h; read-out: IC50. The procedure, abridged: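 PC12 cells grown in DMEM, seeded 24 h. Loaded with DCFH-DA (ethanol stock diluted 100-fold in PBS) for 20 min, then probe removed. Nucleotides added at final 0.2–200 μM, and oxidation started with FeSO4 at final 0.16 μM. Fluorescence at 485/530 nm read during 1 h at 37 °C. […] Mean ± SD of two experiments.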

The nature of series [4]: Antioxidant activity assessed as free radical scavenging activity after 7 mins by ABTS radical cation decolorization assay. The class given is functional. In a few lines:
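ABTS•+ is made from 7 mM ABTS and 2.45 mM persulfate (final), left in the dark at RT for 12–16 h, then diluted in water pH 7.4 to A734 0.80. It is mixed with compound or Trolox standard (final 0–60 μM), and A734 is read at exactly 7 min. Percent inhibition is plotted against concentration, with solvent blanks. Each run is done at least three times, in triplicate.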

Series [5] is described as follows: Antioxidant activity assessed as inhibiton of Fe2+-induced Fenton reaction-mediated hydroxyl radical formation from H2O2 measured for 150 secs by ESR analysis in presence of DMPO. The class given is functional. In a few lines:
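Spin-trap ESR run at room temperature, final volume 100 μL. 5–500 μM compound is combined with ammonium iron(II) sulfate (1 mM stock) and Tris pH 7.4. After 30 s mixing, DMPO (100 mM stock) and H2O2 (100 mM stock) are added, with final pH 7.2–7.4. Spectrum is recorded 150 s after H2O2 at 9.76 GHz, 6.35 mW. Mean ± SD of three experiments.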

Series [6] addresses T1, P2Y purinoceptor 11 (Homo sapiens, UniProt Q96G91).
T1 sequence (Q96G91 whole entry): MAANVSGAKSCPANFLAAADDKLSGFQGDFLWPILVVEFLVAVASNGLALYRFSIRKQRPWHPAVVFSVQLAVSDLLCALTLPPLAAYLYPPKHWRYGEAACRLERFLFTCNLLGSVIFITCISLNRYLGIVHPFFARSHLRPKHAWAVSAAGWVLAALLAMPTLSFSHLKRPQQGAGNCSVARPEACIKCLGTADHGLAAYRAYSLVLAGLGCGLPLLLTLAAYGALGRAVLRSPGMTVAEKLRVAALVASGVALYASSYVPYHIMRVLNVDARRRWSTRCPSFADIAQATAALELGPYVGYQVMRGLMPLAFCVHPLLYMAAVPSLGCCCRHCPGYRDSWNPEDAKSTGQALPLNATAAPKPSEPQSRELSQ
Briefly: Agonist activity at human GFP-tagged P2Y11R transfected in human 1321N1 cells assessed as induction of intracellular calcium mobilization by fluorescence assay. The series is classed as functional, cell-based.

A short description of series [7]: Metabolic stability in human serum assessed as compound remaining at 0.1 mg after 6 hrs by HPLC analysis. The class given is ADME, cell-free. The settings on record: read-out: Stability. The procedure, abridged:
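0.1 mg compound in water was mixed with human blood serum and RPMI-1640 medium (1:3 serum:medium) and incubated at 37 °C for 0−24 h. Remaining intact nucleotide was quantified from the change in its HPLC peak integration over time.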

Series [8] addresses P2Y purinoceptor 1 (Rattus norvegicus, UniProt P49651). Briefly: Agonist activity at rat brain P2Y1R transfected in HEK293 cells assessed as induction of intracellular calcium mobilization by fluorescence assay. The class given is functional, cell-based.
Series [9] can be described thus: Neuroprotective activity in rat primary cortical neurons assessed as decrease in FeSO4-induced oxidative stress measured cell viability after 24 hrs by MTT assay. The series is classed as functional, cell-based. The settings on record: Cerebral cortex neuron. In a few lines: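 Cortical neurons came from 1-day-old rat brain, were trypsin-dissociated and plated on polyornithine. They were grown in serum-free DMEM/F12 with B-27, then Ara-C treated for 48 h. Cells were treated with 0.01−5 μM nucleotide before FeSO4 (3 μM final) for 24 h. MTT 1 mg/mL was applied for 2 h at 37 °C, formazan dissolved in DMSO, absorbance read at 550 nm. Viability was expressed relative to vehicle control, mean ± SD of three independent experiments in triplicate.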

The species entered for series [10] is Homo sapiens. Briefly: Selectivity ratio of EC50 for human GFP-tagged P2Y11R to EC50 for human GFP-tagged P2Y1R. The procedure, abridged: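 1321N1 astrocytoma cells stably expressing human P2Y1-GFP or P2Y11-GFP were loaded with 2 μM fura-2 AM plus 0.02% pluronic acid in HEPES-buffered saline pH 7.4 for 30 min at 37 °C. They were then superfused at 37 °C with graded agonist concentrations. [Ca2+]i was read as the F340/F380 ratio (510 nm emission) in GFP-positive cells, at least 40 cells per point. EC50 came from concentration–response curves, n = 3.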

Series [11] can be described thus: Antioxidant activity assessed as inhibiton of Fe2+-induced Fenton reaction-mediated hydroxyl radical formation from H2O2 relative to trolox. The class given is functional. The procedure, abridged:
(§1)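 Fe(II)-H2O2 hydroxyl radical assay read by ESR with DMPO spin trap. Ammonium iron(II) sulfate (1 mM, stock) was added to 5−500 μM test compound, then 1 mM Tris pH 7.4. After 30 s mixing, DMPO then H2O2 were added. Final pH 7.2−7.4, 100 μL total, room temperature. Spectrum recorded 150 s after H2O2. IC50 given as mean ± SD of three experiments.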

Series [12] in a line: Antioxidant activity assessed as inhibiton of Fe2+-induced Fenton reaction-mediated hydroxyl radical formation from H2O2 relative to ATP. The series is classed as functional. In a few lines:
as §1

Sequence of P2Y purinoceptor 1 (Rattus norvegicus, UniProt P49651) (P49651 whole entry): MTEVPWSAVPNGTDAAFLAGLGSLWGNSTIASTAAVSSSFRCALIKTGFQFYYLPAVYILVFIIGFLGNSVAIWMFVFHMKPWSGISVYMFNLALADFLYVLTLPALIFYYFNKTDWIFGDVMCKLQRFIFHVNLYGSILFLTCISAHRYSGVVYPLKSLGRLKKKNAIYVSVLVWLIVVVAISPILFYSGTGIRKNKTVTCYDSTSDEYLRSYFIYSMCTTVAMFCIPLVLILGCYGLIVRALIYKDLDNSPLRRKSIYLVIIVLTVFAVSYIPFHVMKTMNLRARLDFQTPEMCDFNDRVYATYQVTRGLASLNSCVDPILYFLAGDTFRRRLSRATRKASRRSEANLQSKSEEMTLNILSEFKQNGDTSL

On to `[BH3-]P(=O)(OC[C@H]1O[C@@H](n2cnc3c(N)nc(Cl)nc32)[C@H](O)[C@@H]1O)OP(=O)([O-])C(Cl)(Cl)P(=O)([O-])[O-].[Na+].[Na+].[Na+].[Na+]` (stereo not given in full), for which the Activity entry in series [1] is given as “Non-toxic”.
Take `[BH3-]P(=O)(OC[C@H]1O[C@@H](n2cnc3c(N)ncnc32)[C@H](O)[C@@H]1O)OP(=O)([O-])OP(=O)([O-])OP(=O)([O-])OP(=O)([O-])OC[C@H]1O[C@@H](n2cnc3c(N)ncnc32)[C@H](O)[C@@H]1O.[Na+].[Na+].[Na+].[Na+].[Na+]` (stereo not given in full): the Activity entry in [1] is given as “Non-toxic”.
Usually EC50 stands for the concentration needed to bring the measured effect to its halfway point. One may read the IC50 as the concentration that inhibits the measured activity by half. As for `B[P@](=O)(OC[C@H]1O[C@@H](n2cnc3c(N)ncnc32)[C@H](O)[C@@H]1O)OP(=O)(O)OP(=O)(O)OP(=O)(O)OP(=O)(O)OC[C@H]1O[C@@H](n2cnc3c(N)ncnc32)[C@H](O)[C@@H]1O`, the values for the EC50 in [2] and in series [6] (1321-n1) were 3 µM and “Not Active”, respectively. Also, the figures for the IC50 in series [3], in series [4] and in series [5] were 1.2 µM, greater than 60 µM and 47 µM, respectively.
Turning to `BP(=O)(OP(=O)(O)OP(=O)(O)OC[C@H]1O[C@@H](n2cnc3c(N)ncnc32)[C@H](O)[C@@H]1O)OP(=O)(O)OP(=O)(O)OC[C@H]1O[C@@H](n2cnc3c(N)ncnc32)[C@H](O)[C@@H]1O`, in series [2], the 50% effective concentration (EC50) came to 1.2 µM. Further, the half-maximal inhibitory concentration (IC50) in series [3] was 5 µM; in series [4] it was 61 µM; in [5], 161 µM.
As to `Nc1ncnc2c1ncn2[C@@H]1O[C@H](COP(=O)(O)OP(=O)(O)O)[C@@H](O)[C@H]1O` [ADENOSINE DIPHOSPHATE], the half-maximal effective concentration (EC50) was determined as 0.024 µM in series [2] and 1.7 µM in [6] (read-out: EC50). Also, the remaining at 6 h in series [7] is 32%. For the same compound, the values for the concentration for half-maximal inhibition (IC50) in series [3], in series [4] and in [5] were 21 µM, 30 µM and 170 µM, respectively.
On to `B[P@@](=O)(OC[C@H]1O[C@@H](n2cnc3c(N)nc(Cl)nc32)[C@H](O)[C@@H]1O)OP(=O)(O)C(Cl)(Cl)P(=O)(O)O`, for which the results for the EC50 in series [2] and in [6] (read-out: EC50) were 0.15 µM and 1.4 µM, respectively. The 50% inhibitory concentration (IC50) stood at 0.18 µM in series [3], 24 µM in series [4] and 131 µM in [5].
`B[P@](=O)(OC[C@H]1O[C@@H](n2cnc3c(N)nc(Cl)nc32)[C@H](O)[C@@H]1O)OP(=O)(O)OP(=O)(O)O`: the half-maximal effective concentration (EC50) in [2] was 2.5 µM. The 50% inhibitory concentration (IC50) was determined as 2.6 µM in series [3], 24 µM in series [4] and 36 µM in series [5].
`B[P@@](=O)(OC[C@H]1O[C@@H](n2cnc3c(N)ncnc32)[C@H](O)[C@@H]1O)OP(=O)(O)OP(=O)(O)OP(=O)(O)OP(=O)(O)OC[C@H]1O[C@@H](n2cnc3c(N)ncnc32)[C@H](O)[C@@H]1O`: the EC50 is 0.2 µM in [2] and “Not Active” in [6] (1321-n1). Also, the values for the IC50 in series [3], in series [4] and in [5] were 0.4 µM, greater than 60 µM and 59 µM, respectively.
As to `Nc1ncnc2c1ncn2[C@@H]1O[C@H](COP(=O)(O)OP(=O)(O)OP(=O)(O)OP(=O)(O)OP(=O)(O)OC[C@H]2O[C@@H](n3cnc4c(N)ncnc43)[C@H](O)[C@@H]2O)[C@@H](O)[C@H]1O`, the EC50 in [2] was 0.76 µM. For the same compound, the IC50 was 29 µM in series [3], greater than 60 µM in series [4] and 75 µM in series [5].
For the compound `BP(=O)(OC[C@H]1O[C@@H](n2cnc3c(N)nc(Cl)nc32)[C@H](O)[C@@H]1O)OP(=O)(O)O` (stereo not given in full), the Activity result in [1] is recorded as “Non-toxic”.
Take `B[P@@](=O)(OC[C@H]1O[C@@H](n2cnc3c(N)nc(Cl)nc32)[C@H](O)[C@@H]1O)OP(=O)(O)OP(=O)(O)O`: the EC50 in [2] turned out to be 0.074 µM; in series [8], 0.0045 µM. Moreover, the half-maximal inhibitory concentration (IC50) in series [3] was 1 µM; in series [4] it was 23 µM; in [5], 66 µM.
Regarding `B[P@](=O)(OC[C@H]1O[C@@H](n2cnc3c(N)nc(Cl)nc32)[C@H](O)[C@@H]1O)OP(=O)(O)C(Cl)(Cl)P(=O)(O)O`, the EC50 stood at 0.95 µM in series [2] and 0.13 µM in series [6] (read-out: EC50). Moreover, the IC50 was 0.19 µM in series [3], 27 µM in [4] and 60 µM in series [5].
In the case of `[BH3-][P@@](=O)(OC[C@H]1O[C@@H](n2cnc3c(N)ncnc32)[C@H](O)[C@@H]1O)OP(=O)([O-])[O-].[Na+].[Na+].[Na+]`, the half-maximal effective concentration (EC50) in series [2] was 0.3 µM; in series [6] (1321-n1) it was “Not Active”. The remaining at 6 h in [7] stood at 56%. Moreover, the values for the 50% inhibitory concentration (IC50) in series [3], in series [4] and in series [5] were 1 µM, 26 µM and 47 µM, respectively.
For `O=C(O)CN(CCN(CC(=O)O)CC(=O)O)CC(=O)O` [EDETIC ACID], the IC50 in [5] was 54 µM.
In the case of `CSc1nc(N)c2ncn([C@@H]3O[C@H](COP(=O)(O)OP(=O)(O)O)[C@H](O)[C@H]3OC(=O)c3ccccc3)c2n1`, in series [6] (read-out: EC50), the EC50 came out at 1.5 µM.
For `B[P@](=O)(OC[C@H]1O[C@@H](n2cnc3c(N)ncnc32)[C@H](O)[C@@H]1O)OP(=O)(O)O`, the EC50 is 13 µM in series [2] and 2.9 µM in series [6] (read-out: EC50). Further, the values for the IC50 in [3], in series [4] and in series [5] were 1 µM, 24 µM and 41 µM, respectively.
As to `Cc1c(C)c2c(c(C)c1O)CCC(C)(C(=O)O)O2` (stereo not given) [TROLOX], the IC50 in series [3] is 20 µM; in series [4], 18 µM.
Regarding `B[P@](=O)(OC[C@H]1O[C@@H](n2cnc3c(N)nc(Cl)nc32)[C@H](O)[C@@H]1O)OP(=O)(O)O`, the EC50 in series [2] stood at 0.6 µM; in series [9], 0.4 µM; in [6] (read-out: EC50), 1 µM. Further, the half-maximal inhibitory concentration (IC50) was 0.2 µM in series [3], 39 µM in [4] and 120 µM in [5]. Besides, the Ratio EC50 in series [10] was less than 530.
For `Nc1ncnc2c1ncn2[C@@H]1O[C@H](COP(=O)(O)OP(=O)(O)OP(O)(O)=S)[C@@H](O)[C@H]1O`, the fold change (FC) in series [11] was found to be 20; in series [12], 100.
